Most compounds without a hit are left out; they make up all but 4.3% or so of the library.
GalR3 antagonist – human GalR3 antagonism | HEK293 GalR3-CNG cAMP membrane potential fluorescence; galR3 body fused to GalR1 C-terminus | hit rate 0.44% among 360,000 | O60755 | inhibition, % at 3 µM;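 active = inhibition above the screen-wide average plus 3 SD, cut at about 13% in these data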;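 also: forskolin and galanin both at EC90 stimulate the cells; cAMP rise reported by CNG channel membrane potential dye signal; 0% = forskolin plus galanin with DMSO and 100% = forskolin alone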
OX1R antag-1 – OX1R (human) antagonism; OX1R-expressing cells, FRET antagonist read-out; inhibition, % at 6.6 µM; hit rate 1.8% among 330,000; in the data active = inhibition mostly above about 38%, no sharp cut-off; inactive = mostly below about 40%;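 also: 0% = agonist challenge alone and 100% = reference antagonist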
CHO parental Ca – signal in parental CHO cells, OX1R antagonist counter-screen. parental CHO-K1, ATP-induced calcium, Fluo-8 fluorescence. inhibition, % at 5.6 µM. hit rate 0.63% among 330,000. AID 463079;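 active = inhibition above that plate's mean sample inhibition plus 3 SD, cut at about 26% in these data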;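 also: 0% = ATP-challenged DMSO wells and 100% = DMSO wells without ATP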
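Measured by: calcium-sensitive Fluo-8 fluorescence / Test system: CHO parental line / Controls: ATP-challenged DMSO wells low, unchallenged DMSO wells high / Measure: % inhibition / Compound: single nominal dose of 5.6 µM per compound / Replicates: single well per compound, no replicates / Reagent: ATP as calcium-mobilizing challenge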
TAAR1 agonist – human TAAR1 agonism | activation, % at 3 µM | AID 624467 | hit rate 0.99% among 360,000 | Q96RJ0 | CHO RD-HGA16 TAAR1, Fluo-8 calcium fluorescence; vehicle wells 0%, saturating PEA agonist 100%;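 active = activation above the mean activation of all test compounds in the run plus 3 SD, cut at about 38% in these data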
Target sequence (Q96RJ0 whole entry, looked up): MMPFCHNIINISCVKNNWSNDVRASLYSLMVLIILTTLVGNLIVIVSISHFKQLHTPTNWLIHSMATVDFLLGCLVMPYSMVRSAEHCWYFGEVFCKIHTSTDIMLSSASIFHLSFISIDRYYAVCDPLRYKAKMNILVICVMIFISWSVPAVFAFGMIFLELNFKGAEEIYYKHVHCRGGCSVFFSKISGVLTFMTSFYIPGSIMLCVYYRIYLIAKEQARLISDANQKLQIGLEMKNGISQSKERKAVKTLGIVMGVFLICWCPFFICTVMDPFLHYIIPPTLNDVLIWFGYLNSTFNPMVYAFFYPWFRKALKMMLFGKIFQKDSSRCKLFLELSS
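Signal – calcium-sensitive Fluo-8 signal, excitation 470-495, emission 515-575 nm · System – RD-HGA16 (CHO) cells co-expressing Gα16 and hTAAR1 · Incubation – 17-24 h seeding, 75 min 37 °C dye, 30 min RT · Compound dosing – 3 µM single concentration · Repeats – no replicates (n 1)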
TAAR1 antagonist – human TAAR1 antagonism. hit rate 1.5% among 360,000. AID 624466. Q96RJ0. CHO RD-HGA16 TAAR1, Fluo-8 calcium fluorescence, antagonist. inhibition, % at 3 µM;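 active = inhibition above a per-plate cutoff, the mean inhibition of test compounds on that plate plus 3 SD, cut at about 49% in these data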;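 also: 0% = DMSO plus EC80 beta-PEA response and 100% = DMSO alone without agonist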
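System: RD-HGA16 CHO cells with stable hTAAR1 and Gα16 | Probe or stimulus: EC80 β-phenethylamine stimulus | Dosing: 3 µM, single point | Times: Dye loading 75 min at 37 °C, then 30 min room temperature | Measured by: Fluo-8 calcium-sensitive fluorescence | Read-out basis: % inhibition of agonist calcium response | Replicates: n of 1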
OX1R antag-2 – human HCRTR1 antagonism. inhibition, % at 5 µM. hit rate 0.43% among 330,000. CHO/OX1R cells, Fluo-8 calcium fluorescence, orexin A. O43613;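 active = inhibition above its plate's threshold, mean inhibition of all tested compounds on the plate plus 3 SD, cut at about 37% in these data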;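 also: 0% = orexin A challenge wells and 100% = SB-334867-A antagonist wells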
TAAR1 nonsel count – nonselective antagonist in TAAR1 antagonist counter-screen. counterscreen cell line, calcium fluorescence, antagonist mode. inhibition, % at 3 µM. shares compounds with TAAR1 antagonist. AID 651780. hit rate 77% among 2,400; in the data active = inhibition above about 22%;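 also: CHO-Ga16 host cells stimulated with ATP at an EC80 level; 0% = agonist EC80 plus vehicle and 100% = vehicle without agonist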
TAAR1 ant conf – human TAAR1 antagonism, confirmed; shares compounds with TAAR1 antagonist; TAAR1-expressing cells, fluorescence antagonist read-out; inhibition, % at 3 µM; hit rate 40% among 2,400; AID 651785; in the data active = inhibition above about 49%;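 also: CHO-Ga16 host cells challenged with agonist PEA near its EC80; 0% = agonist at EC80 plus vehicle and 100% = vehicle with no agonist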
Ga16 ag counter – nonselective Ga16 agonism, counter-screen | AID 651953 | activation, % at 3 µM | Ga16-expressing cells, calcium fluorescence, agonist counterscreen | shares compounds with TAAR1 antagonist | hit rate 18% among 2,400; in the data active = activation above about 12%;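 also: 0% = vehicle wells and 100% = saturating stimulus response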
TAAR1 ag counter – activates human TAAR1 in antagonist counter-screen | shares compounds with TAAR1 antagonist | hit rate 2% among 2,400 | activation, % at 3 µM | hTAAR1 cell line, fluorescence activation, agonist mode; in the data active = activation above about 37%;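 also: CHO cells stably expressing TAAR1 with calcium dye readout; 0% = DMSO vehicle and 100% = full agonist response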
* hit, by the source's call; · = not tested or not shown.

SMILES	GalR3 antagonist	OX1R antag-1	CHO parental Ca	TAAR1 agonist	TAAR1 antagonist	OX1R antag-2	TAAR1 nonsel count	TAAR1 ant conf	Ga16 ag counter	TAAR1 ag counter
COc1ccc(-c2cc(C(=O)Nc3c(C)n(C)n(-c4ccccc4)c3=O)c3ccccc3n2)c(OC)c1	0	14	-30	8	53*	-28	26*	37	7	11
O=C(Cc1nnc(NC(=O)Nc2ccc(Cl)cc2)s1)NCc1ccccc1	8	14	0	19	30	-10	·	·	·	·
CN(C)CCN(C(=O)/C=C/c1cccs1)c1nc2c(F)cc(F)cc2s1	-11	12	-13	32	56*	-17	15	16	4	9
Cc1ccc(Cl)cc1N1CCN(C(=O)C2CCN(c3nnc(-n4cccc4)s3)CC2)CC1	-2	12	1	1	15	-15	·	·	·	·
CC1C(=O)N(Cc2cn(CCC3OCCCO3)nn2)CCS(=O)(=O)N1Cc1ccc(-c2ccc(Cl)cc2)cc1 (configuration not stated)	-5	·	·	19	87*	·	45*	59*	16*	10
CC(C)(C)OC(=O)C[C@@H]1C/C=C\C[C@@H](CC(=O)N[C@@H](CO)Cc2ccccc2)C(=O)NC[C@@H](c2ccccc2)OC1=O	-5	11	-14	16	67*	-12	28*	47	6	4
COc1ccc(C2=NOC(Cn3nc(C(=O)NCC4CC4)cc3-c3ccccc3)C2)cc1 (configuration not stated)	9	21	-14	14	72*	-30	34*	49*	6	5
COc1ccc(C(=O)Nc2ccc3c(c2)CCCN3C(=O)c2cccs2)c(OC)c1	-6	5	-20	7	55*	-19	26*	40	5	1
CCCCNC(=O)c1c(N)[nH]c(C(=O)c2ccccc2)c1-c1ccccn1	-7	·	·	1	1	·	·	·	·	·
CCc1ccc(NC(=S)N2CCNC(=O)C2CC(=O)OC)cc1 (configuration not stated)	-8	0	-2	7	10	11	·	·	·	·
CCn1cc(C(=O)NCCCN2CCC(C)CC2)c(=O)c2cc(S(=O)(=O)N3CCOCC3)ccc21	1	13	-8	1	-1	-1	·	·	·	·
COc1cc(C#Cc2c(-c3cncn3C)n(C)c3ccc(-c4cnc(OC)nc4)cc23)cc(OC)c1	-5	20	20	8	73*	0	35*	52*	5	0
COc1ccc(S(=O)(=O)N2CCN(C(=O)c3cc(-c4ccccc4OC)n[nH]3)CC2)cc1	2	2	14	10	76*	5	25*	39	8	6
O=[N+]([O-])c1ccc(-c2c(-c3ccccc3)ncc3cc(F)ccc23)cc1	-3	6	-16	0	82*	15	19	55*	1	3
Cc1ccc(C)c(S(=O)(=O)N2CCN(c3nc(-c4cccnc4)nc4ccccc34)CC2)c1	-5	47*	-39	5	61*	31	13	38	6	8
CC(OC(=O)c1ccc(Cl)nc1)C(=O)NCc1ccc2c(c1)OCO2 (configuration not stated)	-5	11	-10	0	2	-12	·	·	·	·
C/C(=N\NC(=O)c1c(Cl)cnn1C)c1cccnc1	-3	·	·	2	-3	·	·	·	·	·
CCOC(=O)N1CCN(C(=O)CSc2ccc(-c3ccncc3)nn2)CC1	-4	16	-10	0	-17	-2	·	·	·	·
COc1ccc(C(=O)OCC(=O)Nc2ncc([N+](=O)[O-])s2)cc1OC	-2	19	-3	1	9	-2	·	·	·	·
COc1ccc(CN2CC(=O)N3[C@H]4c5ccccc5OC[C@@H]4[C@H](c4ccccc4)[C@]3(C)C2=O)cc1	-4	20	-38	12	28	8	·	·	·	·
CC1C(=O)N(Cc2cn(CC3CCCCC3)nn2)CCS(=O)(=O)N1Cc1ccc(-c2ccccc2)cc1 (configuration not stated)	-6	·	·	0	-18	·	·	·	·	·

Compound activity as filed in PubChem.
